Measured values of several laboratories.
Each line is one published result; the experiments were not run side by side.
Effect on: metabolic stability
Species: human
Sample: liver microsomes

Structure (SMILES)	conditions	microsomal CLint
CCC(F)(F)c1nc2nc(C)cc(Nc3ccc(C(F)(F)F)cc3)n2n1	1 µM, pH 7.4	< 6 µL/min/mg
c1ccc(-c2nc(NCCn3cnc4ccccc43)c3ccccc3n2)nc1		150 µL/min/mg
Clc1cccc(-c2c(-c3ccccn3)nc3n2CCC3)c1	3 µM, pH 7.4	140 µL/min/mg
O=[N+]([O-])c1ccc(Nc2ccnc3ccc(-c4ccc(S(=O)(=O)N5CCOCC5)cc4)cc23)cn1		106 µL/min/mg
c1ccc(-c2nc3n(c2-c2ccncc2)CCC3)nc1	3 µM, pH 7.4	26 µL/min/mg
COc1cc2[nH]c(C)c(-c3c(C)noc3C)c(=O)c2cc1Cl	1 µM	< 7 µL/min/mg
COc1cccnc1-c1nc2ccccn2c1Nc1ccc(F)cc1	3 µM, pH 7.4	19 µL/min/mg
c1ccc(C2CCN(c3nc(-c4ccco4)nc4ccccc34)C2)nc1 (centres unmarked)		149 µL/min/mg
O=C(Nc1ccnc(C(F)(F)F)c1)Nc1cccc2c1OC(F)(F)O2		14 µL/min/mg
CS(=O)(=O)c1ccc(-c2cnc(N)c(-c3ccc(C(F)(F)F)nc3)c2)cc1	1 µM	< 11.6 µL/min/mg
COc1cc2[nH]c(C)c(-c3ccc(OC(F)(F)F)cc3)c(=O)c2cc1Cl	1 µM	< 7 µL/min/mg
c1ccc(-c2nc(N3CCC(c4ccccn4)C3)c3ccccc3n2)cc1 (centres unmarked)		182 µL/min/mg
CCOC(=O)c1c(-c2cccc(Br)c2)[nH]c2cc(OC)c(F)cc2c1=O	19.8 µM, pH 7.4	< 4 µL/min/mg
c1ccc(-c2nc(N3CCCC3c3ccccn3)c3ccccc3n2)nc1 (centres unmarked)		62 µL/min/mg
Fc1ccc(Nc2c(Cn3cccn3)nc3ccccn23)cc1	3 µM, pH 7.4	45 µL/min/mg
O=S(=O)(c1ccc(-c2ccc3nccc(Nc4ccncc4)c3c2)cc1)N1CCOCC1		82.4 µL/min/mg
Cn1cnc(-c2nc3ccccn3c2Nc2ccc(F)cc2)c1	3 µM, pH 7.4	17 µL/min/mg
CCn1cnc2c(N3CCC(c4ccccn4)C3)nc(-c3ccccn3)nc21 (centres unmarked)		42 µL/min/mg
Cc1cnc(Nc2ccnc3ccc(-c4ccc(S(=O)(=O)N5CCOCC5)cc4)cc23)s1		76.3 µL/min/mg
c1ccc(-c2nc(N3CCOCC3)c3ccccc3n2)nc1		58 µL/min/mg
COc1ccc(CNc2c(CO)cnc3c(C4CC4)cc(C#N)cc23)cc1Cl		80 µL/min/mg
CC(C)(C)[Si](C)(C)OCCCN(c1ccc(F)cc1)c1c(-c2ccccn2)nc2ccccn12	3 µM, pH 7.4	> 300 µL/min/mg
COc1cc2[nH]c(C)c(-c3ccc(N(C)C)nc3)c(=O)c2cc1Cl	1 µM	20 µL/min/mg
c1ccc(CCNc2nc(-c3ccccn3)nc3ccccc23)nc1		42 µL/min/mg
COc1cc2[nH]c(C)c(-c3ccc(C(C)C)cc3)c(=O)c2cc1Cl	1 µM	34 µL/min/mg
Clc1ccc(-c2c(-c3ccccn3)nc3n2CCC3)cc1	3 µM, pH 7.4	170 µL/min/mg
